From ChEMBL document CHEMBL4330087, “Synthesis, antimicrobial activity, attenuation of aminoglycoside resistance in MRSA, and ribosomal A-site binding of pyrene-neomycin conjugates” (Eur J Med Chem, 2019)
Active and inactive are the calls of the source. The calls are words filed in the database; no cut-off is given here.

Legend:
[1] = Inhibition of APH(2\")-1a (unknown origin)
Homo sapiens [2] = organism: Homo sapiens; experiment: Displacement of F-NEO from human mitochondrial rRNA-A site A1490G mutant after 10 to 20 mins by fluorescence assay relative to NEO
In short: (§1)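 100 nM F-NEO:A-site complex in 10 mM HEPES, 50 mM NaCl, 0.04 mM EDTA, pH 7.0, mixed with ligand and incubated 10-20 min at room temperature. Fluorescence read at ex 485/em 525 nm, in duplicate. Percent binding was computed from the intensities of ligand-treated complex, complex without ligand, and complex with neomycin.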

Escherichia coli [3] = experiment: Antibacterial activity against NEO-sensitive Escherichia coli ATCC 25922 at 6.25 uM after 15 to 20 hrs by CLSI protocol based microdilution assay relative to control; type: functional
In short: (§2)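 Single-concentration screen at 6.25 μM against exponential-phase cultures, in duplicate, with NEO as reference. Enterococcus was grown in BHI broth, M. smegmatis in TS broth with 0.05% Tween 80, and all other strains in TS broth. The 1% DMSO water vehicle was added to broth (background) and culture (growth control). Incubation was 37 °C, humidified, 15-20 h. Result is percent growth inhibition.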

Escherichia coli [4] = experiment: Antibacterial activity against NEO-sensitive Escherichia coli harboring TolC mutant at 6.25 uM after 15 to 20 hrs by CLSI protocol based microdilution assay relative to control; type: functional
In short: (§3)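 Exponential-phase cultures were exposed to 6.25 μM compound in duplicate with neomycin as reference, at 37 °C in a humidified incubator for 15-20 h. Broth and culture controls received sterile water with 1% DMSO. Percent growth inhibition was calculated against the growth and background controls.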

Acinetobacter baumannii = experiment: Antibacterial activity against NEO-sensitive Acinetobacter baumannii ATCC 19606 at 6.25 uM after 15 to 20 hrs by CLSI protocol based microdilution assay relative to control; type: functional, ATCC 19606 = CIP 70.34 = JCM 6841
In short: as §2

Staphylococcus aureus [5] = experiment: Antibacterial activity against methicillin-resistant Staphylococcus aureus 33591 at 6.25 uM after 15 to 20 hrs by CLSI protocol based microdilution assay relative to control; type: functional
In short: as §3

[6] = test system: Staphylococcus epidermidis; experiment: Antibacterial activity against NEO-sensitive Staphylococcus epidermidis 12384 at 6.25 uM after 15 to 20 hrs by CLSI protocol based microdilution assay relative to control; type: functional
In short: as §2

Enterococcus faecalis = experiment: Antibacterial activity against NEO-intermediate sensitive Enterococcus faecalis ATCC 29212 at 6.25 uM after 15 to 20 hrs by CLSI protocol based microdilution assay relative to control; type: functional
In short: as §2

Ribosomal RNA A-site [7] = experiment: Displacement of F-NEO from human cytosolic rRNA-A site after 10 to 20 mins by fluorescence assay; type: nucleic-acid assay
In short: (§4)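 A 100 nM F-NEO:A-site RNA complex in 10 mM HEPES, 50 mM NaCl, 0.04 mM EDTA, pH 7.0 was titrated with 2-fold dilutions of ligand from 20 to 0.009 μM, or from 60 or 40 μM for weaker ligands. Incubated 10-20 min at room temperature, fluorescence read at ex 485/em 525 nm. IC50 from dose-response curve fit.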

Staphylococcus aureus [8] = experiment: Antibacterial activity against methicillin-resistant Staphylococcus aureus M0602 at 6.25 uM after 15 to 20 hrs by CLSI protocol based microdilution assay relative to control; type: functional
In short: as §3

Bacillus anthracis = experiment: Antibacterial activity against NEO-sensitive Bacillus anthracis BA852 at 6.25 uM after 15 to 20 hrs by CLSI protocol based microdilution assay relative to control; type: functional
In short: as §3

Streptococcus pyogenes = experiment: Antibacterial activity against NEO-resistant Streptococcus pyogenes C203 at 6.25 uM after 15 to 20 hrs by CLSI protocol based microdilution assay relative to control; type: functional
In short: as §3

Staphylococcus aureus [9] = experiment: Antibacterial activity against methicillin-resistant Staphylococcus aureus A960649 at 6.25 uM after 15 to 20 hrs by CLSI protocol based microdilution assay relative to control; type: functional
In short: as §3

Listeria monocytogenes = experiment: Antibacterial activity against NEO-sensitive Listeria monocytogenes ATCC 19115 at 6.25 uM after 15 to 20 hrs by CLSI protocol based microdilution assay relative to control; type: functional
In short: as §2

Staphylococcus aureus [10] = experiment: Antibacterial activity against NEO-sensitive Staphylococcus aureus harboring NorA mutant at 6.25 uM after 15 to 20 hrs by CLSI protocol based microdilution assay relative to control; type: functional
In short: as §3

[11] = Displacement of F-NEO from human mitochondrial rRNA-A site C1410U mutant after 10 to 20 mins by fluorescence assay
In short: as §4

Ribosomal RNA A-site [12] = experiment: Displacement of F-NEO from Escherichia coli rRNA-A site after 10 to 20 mins by fluorescence assay; type: nucleic-acid assay
In short: as §4

[13] = Inhibition of AAC(6')-1e (unknown origin)
Staphylococcus aureus [14] = experiment: Antibacterial activity against methicillin-resistant Staphylococcus aureus SU-5 at 6.25 uM after 15 to 20 hrs by CLSI protocol based microdilution assay relative to control; type: functional
In short: as §3

[15] = Inhibition of Eis (unknown origin)
Staphylococcus aureus [16] = experiment: Antibacterial activity against NEO-sensitive Staphylococcus aureus 25923 at 6.25 uM after 15 to 20 hrs by CLSI protocol based microdilution assay relative to control; type: functional
In short: as §2

[17] = Inhibition of AAC(2')-1c (unknown origin)
Ribosomal RNA A-site [18] = experiment: Displacement of F-NEO from human cytosolic rRNA-A site after 10 to 20 mins by fluorescence assay relative to NEO; type: nucleic-acid assay; parameters: concentration or dose not given beside the values
In short: as §1

Klebsiella pneumoniae = experiment: Antibacterial activity against Klebsiella pneumoniae NR-151410 at 6.25 uM after 15 to 20 hrs by CLSI protocol based microdilution assay relative to control; type: functional
In short: as §2

Pseudomonas aeruginosa = experiment: Antibacterial activity against NEO-resistant Pseudomonas aeruginosa 27853 at 6.25 uM after 15 to 20 hrs by CLSI protocol based microdilution assay relative to control; type: functional
In short: as §3

Klebsiella oxytoca = experiment: Antibacterial activity against NEO-sensitive Klebsiella oxytoca HM-625 at 6.25 uM after 15 to 20 hrs by CLSI protocol based microdilution assay relative to control; type: functional
In short: as §2

Ribosomal RNA A-site [19] = experiment: Displacement of F-NEO from human mitochondrial rRNA-A site after 10 to 20 mins by fluorescence assay relative to NEO; type: nucleic-acid assay; parameters: concentration or dose not given beside the values
In short: as §1

Homo sapiens [20] = organism: Homo sapiens; experiment: Displacement of F-NEO from human mitochondrial rRNA-A site C1410U mutant after 10 to 20 mins by fluorescence assay relative to NEO; parameters: concentration or dose not given beside the values
In short: as §1

Ribosomal RNA A-site [21] = experiment: Displacement of F-NEO from Escherichia coli rRNA-A site after 10 to 20 mins by fluorescence assay relative to NEO; type: nucleic-acid assay; parameters: concentration or dose not given beside the values
In short: as §1

[22] = Antibacterial activity against NEO-sensitive Enterobacter cloacae 13047 at 6.25 uM after 15 to 20 hrs by CLSI protocol based microdilution assay relative to control; type: functional, Enterobacter cloacae subsp. cloacae, ATCC 13047
In short: as §2

Ribosomal RNA A-site [23] = experiment: Displacement of F-NEO from human mitochondrial rRNA-A site after 10 to 20 mins by fluorescence assay; type: nucleic-acid assay
In short: as §4

Enterococcus faecium = experiment: Antibacterial activity against NEO-intermediate sensitive Enterococcus faecium BM4105-RF at 6.25 uM after 15 to 20 hrs by CLSI protocol based microdilution assay relative to control; type: functional
In short: as §2

NC[C@@H]1O[C@H](O[C@H]2[C@@H](O)[C@H](O[C@@H]3[C@@H](O)[C@H](N)C[C@H](N)[C@H]3O[C@H]3O[C@H](CN)[C@@H](O)[C@H](O)[C@H]3N)O[C@@H]2CSCCNC(=O)CCc2ccc3ccc4cccc5ccc2c3c45)[C@H](N)[C@@H](O)[C@@H]1O
inhibition [1]: Active
inhibition (Homo sapiens [2]): 65%
Activity (Escherichia coli [3]): 0%
Activity (Escherichia coli [4]): inactive
Activity (Acinetobacter baumannii): 8%
Activity (Staphylococcus aureus [5]): 16%
Activity [6]: 56%
Activity (Enterococcus faecalis): 10%
IC50 (Ribosomal RNA A-site [7]): 0.204 µM
Activity (Staphylococcus aureus [8]): inactive
Activity (Bacillus anthracis): inactive
Activity (Streptococcus pyogenes): 35%
Activity (Staphylococcus aureus [9]): 19%
Activity (Listeria monocytogenes): inactive
Activity (Staphylococcus aureus [10]): inactive
IC50 [11]: 0.147 µM
IC50 (Ribosomal RNA A-site [12]): 0.191 µM
inhibition [13]: Active
Activity (Staphylococcus aureus [14]): inactive
inhibition [15]: Active
Activity (Staphylococcus aureus [16]): 29%
inhibition [17]: Active
inhibition (Ribosomal RNA A-site [18]): 91%
Activity (Klebsiella pneumoniae): 18%
Activity (Pseudomonas aeruginosa): 10%
Activity (Klebsiella oxytoca): 14%
inhibition (Ribosomal RNA A-site [19]): 88%
inhibition (Homo sapiens [20]): 86%
inhibition (Ribosomal RNA A-site [21]): 88%
Activity [22]: 0%
IC50 (Ribosomal RNA A-site [23]): 0.211 µM
Activity (Enterococcus faecium): 26%

NC[C@@H]1O[C@H](O[C@H]2[C@@H](O)[C@H](O[C@@H]3[C@@H](O)[C@H](N)C[C@H](N)[C@H]3O[C@H]3O[C@H](CN)[C@@H](O)[C@H](O)[C@H]3N)O[C@@H]2CSCCNC(=O)CCCc2ccc3ccc4cccc5ccc2c3c45)[C@H](N)[C@@H](O)[C@@H]1O
inhibition [1]: inactive
inhibition (Homo sapiens [2]): 58%
Activity (Escherichia coli [3]): 7%
Activity (Escherichia coli [4]): 100%
Activity (Acinetobacter baumannii): 10%
Activity (Staphylococcus aureus [5]): 20%
Activity [6]: 82%
Activity (Enterococcus faecalis): 18%
IC50 (Ribosomal RNA A-site [7]): 0.175 µM
Activity (Staphylococcus aureus [8]): 32%
Activity (Bacillus anthracis): 100%
Activity (Streptococcus pyogenes): 20%
Activity (Staphylococcus aureus [9]): 30%
Activity (Listeria monocytogenes): 49%
Activity (Staphylococcus aureus [10]): 53%
IC50 [11]: 0.126 µM
IC50 (Ribosomal RNA A-site [12]): 0.148 µM
inhibition [13]: inactive
Activity (Staphylococcus aureus [14]): 34%
inhibition [15]: inactive
Activity (Staphylococcus aureus [16]): 36%
inhibition [17]: inactive
inhibition (Ribosomal RNA A-site [18]): 66%
Activity (Klebsiella pneumoniae): 20%
Activity (Pseudomonas aeruginosa): 7%
Activity (Klebsiella oxytoca): 13%
inhibition (Ribosomal RNA A-site [19]): 74%
inhibition (Homo sapiens [20]): 92%
inhibition (Ribosomal RNA A-site [21]): 78%
Activity [22]: 0%
IC50 (Ribosomal RNA A-site [23]): 0.168 µM
Activity (Enterococcus faecium): 0%

NC[C@@H]1O[C@H](O[C@H]2[C@@H](O)[C@H](O[C@@H]3[C@@H](O)[C@H](N)C[C@H](N)[C@H]3O[C@H]3O[C@H](CN)[C@@H](O)[C@H](O)[C@H]3N)O[C@@H]2CNC(=O)Cc2ccc3ccc4cccc5ccc2c3c45)[C@H](N)[C@@H](O)[C@@H]1O
inhibition [1]: Active
inhibition (Homo sapiens [2]): 22%
Activity (Escherichia coli [3]): 7%
Activity (Escherichia coli [4]): inactive
Activity (Acinetobacter baumannii): 6%
Activity (Staphylococcus aureus [5]): 27%
Activity [6]: 15%
Activity (Enterococcus faecalis): 12%
IC50 (Ribosomal RNA A-site [7]): 0.375 µM
Activity (Staphylococcus aureus [8]): inactive
Activity (Bacillus anthracis): inactive
Activity (Streptococcus pyogenes): inactive
Activity (Staphylococcus aureus [9]): 15%
Activity (Listeria monocytogenes): inactive
Activity (Staphylococcus aureus [10]): inactive
IC50 [11]: 0.274 µM
IC50 (Ribosomal RNA A-site [12]): 0.303 µM
inhibition [13]: Active
Activity (Staphylococcus aureus [14]): inactive
inhibition [15]: Active
Activity (Staphylococcus aureus [16]): 30%
inhibition [17]: Active
inhibition (Ribosomal RNA A-site [18]): 38%
Activity (Klebsiella pneumoniae): 10%
Activity (Pseudomonas aeruginosa): 19%
Activity (Klebsiella oxytoca): 5%
inhibition (Ribosomal RNA A-site [19]): 47%
inhibition (Homo sapiens [20]): 73%
inhibition (Ribosomal RNA A-site [21]): 33%
Activity [22]: 0%
IC50 (Ribosomal RNA A-site [23]): 0.339 µM
Activity (Enterococcus faecium): 0%
